Converted amounts (≈) assume the structure as drawn.
What follows are compounds tested on Mycobacterium tuberculosis (assay: Antimycobacterial activity against multi-drug-resistant Mycobacterium tuberculosis by agar dilution method).
Format: functional
Summary of the method: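 MIC was determined by agar dilution, in duplicate.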
In the case of `CC1(C)COCN1c1nc2c(cc1[N+](=O)[O-])c(=O)c(C(=O)O)cn2C(C)(C)C`, the MIC is reported as 0.1 µM (≈ 0.039 µg/mL). With `O=C(O)c1cn(-c2ccc(F)cc2)c2nc(N3CCN(C(c4ccccc4)c4ccc(Cl)cc4)CC3)c([N+](=O)[O-])cc2c1=O` (stereo not drawn) the MIC was 0.31 µM (≈ 0.19 µg/mL). `O=C(O)c1cn(-c2ccc(F)cc2)c2nc(N3CCC(O)(c4ccc(Cl)cc4)CC3)c([N+](=O)[O-])cc2c1=O` was tested, and the MIC was 0.72 µM (≈ 0.388 µg/mL). `CC(C)(C)n1cc(C(=O)O)c(=O)c2cc([N+](=O)[O-])c(N3CCC(N4CCCCC4)CC3)nc21` was tested, and the MIC was 1.7 µM (≈ 0.778 µg/mL). `O=C(O)c1cn(C2CC2)c2nc(N3CCC(n4c(=O)[nH]c5cc(Cl)ccc54)CC3)c([N+](=O)[O-])cc2c1=O` showed an MIC of 0.74 µM (≈ 0.388 µg/mL). `CC(C)(C)n1cc(C(=O)O)c(=O)c2cc([N+](=O)[O-])c(N3CCC(n4c(=O)[nH]c5cc(Cl)ccc54)CC3)nc21` showed an MIC of 2.88 µM (≈ 1.56 µg/mL). Compound `CCN(CC)C(=O)C1CCCN(c2nc3c(cc2[N+](=O)[O-])c(=O)c(C(=O)O)cn3-c2ccc(F)cc2)C1` (stereo not drawn) has an MIC of 1.52 µM (≈ 0.777 µg/mL). `CC(C)(C)n1cc(C(=O)O)c(=O)c2cc([N+](=O)[O-])c(N3CCN(Cc4ccc5c(c4)OCO5)CC3)nc21` gave an MIC of 3.06 µM (≈ 1.56 µg/mL). For `CC(C)(C)n1cc(C(=O)O)c(=O)c2cc([N+](=O)[O-])c(N3CCC4(CC3)OCCO4)nc21`, the MIC was 0.44 µM (≈ 0.19 µg/mL). Compound `CC(C)(C)NC(=O)C1c2ccccc2CCN1c1nc2c(cc1[N+](=O)[O-])c(=O)c(C(=O)O)cn2C1CC1` (stereo not drawn) has an MIC of 6.19 µM (≈ 3.13 µg/mL). With `O=C(O)c1cn(-c2ccc(F)cc2)c2nc(N3CCSCC3)c([N+](=O)[O-])cc2c1=O` the MIC was 0.91 µM (≈ 0.392 µg/mL). `CC(C)(C)n1cc(C(=O)O)c(=O)c2cc([N+](=O)[O-])c(N3CCSCC3)nc21` showed an MIC of 0.48 µM (≈ 0.188 µg/mL). For `CN1CCN(c2nc3c(cc2[N+](=O)[O-])c(=O)c(C(=O)O)cn3-c2ccc(F)cc2)CC1c1ccccc1` (stereo not drawn), the MIC was 0.18 µM (≈ 0.0906 µg/mL). Work on `CN1CCN(c2nc3c(cc2[N+](=O)[O-])c(=O)c(C(=O)O)cn3C(C)(C)C)CC1c1ccccc1` (stereo not drawn) yielded an MIC of 0.84 µM (≈ 0.391 µg/mL). `O=C(O)c1cn(C2CC2)c2nc(N3CCN(C(=O)C4COc5ccccc5O4)CC3)c([N+](=O)[O-])cc2c1=O` (stereo not drawn) showed an MIC of 1.49 µM (≈ 0.777 µg/mL). `CC1CN(c2nc3c(cc2[N+](=O)[O-])c(=O)c(C(=O)O)cn3C2CC2)CC(C)O1` (stereo not drawn) was tested, and the MIC was 4.02 µM (≈ 1.56 µg/mL). Compound `O=C(O)c1cn(-c2ccc(F)cc2)c2nc(N3CCC(N4CCCCC4)CC3)c([N+](=O)[O-])cc2c1=O` has an MIC of 1.57 µM (≈ 0.778 µg/mL). In the case of `CC(C)(C)n1cc(C(=O)O)c(=O)c2cc([N+](=O)[O-])c(N3CCN(C(=O)C4COc5ccccc5O4)CC3)nc21` (stereo not drawn), the MIC is reported as 2.9 µM (≈ 1.56 µg/mL). In the case of `O=C(O)c1cn(C2CC2)c2nc(N3CCN(C(=O)c4ccco4)CC3)c([N+](=O)[O-])cc2c1=O`, the MIC is reported as 3.44 µM (≈ 1.56 µg/mL). `CC(C)(C)NC(=O)C1c2ccccc2CCN1c1nc2c(cc1[N+](=O)[O-])c(=O)c(C(=O)O)cn2C(C)(C)C` (stereo not drawn) showed an MIC of 1.49 µM (≈ 0.777 µg/mL). In the case of `O=C(O)c1cn2c(n1)CN(c1nc3c(cc1[N+](=O)[O-])c(=O)c(C(=O)O)cn3C1CC1)CC2`, the MIC is reported as 1.77 µM (≈ 0.779 µg/mL). For `CC(C)(C)n1cc(C(=O)O)c(=O)c2cc([N+](=O)[O-])c(N3CCN(C(=O)c4ccco4)CC3)nc21`, the MIC was 3.32 µM (≈ 1.56 µg/mL). Work on `O=C(O)c1cn(C2CC2)c2nc(N3CCN(Cc4ccc5c(c4)OCO5)CC3)c([N+](=O)[O-])cc2c1=O` yielded an MIC of 1.58 µM (≈ 0.78 µg/mL). With `CC(C)(C)n1cc(C(=O)O)c(=O)c2cc([N+](=O)[O-])c(N3CCn4cc(C(=O)O)nc4C3)nc21` the MIC was 0.42 µM (≈ 0.192 µg/mL). Compound `COc1ccc(CC2C3=C(CCCC3)CCN2c2nc3c(cc2[N+](=O)[O-])c(=O)c(C(=O)O)cn3C2CC2)cc1` (stereo not drawn) has an MIC of 0.74 µM (≈ 0.393 µg/mL). `CC1CN(c2nc3c(cc2[N+](=O)[O-])c(=O)c(C(=O)O)cn3-c2ccc(F)cc2)CC(C)O1` (stereo not drawn) gave an MIC of 0.43 µM (≈ 0.19 µg/mL). `O=C(O)c1cn2c(n1)CN(c1nc3c(cc1[N+](=O)[O-])c(=O)c(C(=O)O)cn3-c1ccc(F)cc1)CC2` gave an MIC of 0.38 µM (≈ 0.188 µg/mL). In the case of `O=C(O)c1cn(-c2ccc(F)cc2)c2nc(N3CCN(C(=O)c4ccco4)CC3)c([N+](=O)[O-])cc2c1=O`, the MIC is reported as 1.54 µM (≈ 0.781 µg/mL). Work on `O=C(O)c1cn(-c2ccc(F)cc2)c2nc(N3CCC(n4c(=O)[nH]c5cc(Cl)ccc54)CC3)c([N+](=O)[O-])cc2c1=O` yielded an MIC of 0.62 µM (≈ 0.359 µg/mL). Work on `CC(C)(C)NC(=O)C1c2ccccc2CCN1c1nc2c(cc1[N+](=O)[O-])c(=O)c(C(=O)O)cn2-c1ccc(F)cc1` (stereo not drawn) yielded an MIC of 1.39 µM (≈ 0.778 µg/mL). In the case of `CC(C)(C)n1cc(C(=O)O)c(=O)c2cc([N+](=O)[O-])c(N3CCC(O)(c4ccc(Cl)cc4)CC3)nc21`, the MIC is reported as 1.56 µM (≈ 0.781 µg/mL). For `COc1c(N2CCNC(C)C2)c(F)cc2c(=O)c(C(=O)O)cn(C3CC3)c12` (stereo not drawn) [GATIFLOXACIN], the MIC was 8.34 µM (≈ 3.13 µg/mL). `NNC(=O)c1ccncc1` [ISONIAZID] was tested, and the MIC was 45.6 µM (≈ 6.25 µg/mL).

— ChEMBL document CHEMBL1138270, “Antimycobacterial activities of novel 1-(cyclopropyl/tert-butyl/4-fluorophenyl)-1,4-dihydro- 6-nitro-4-oxo-7-(substituted secondary amino)-1,8-naphthyridine-3-carboxylic acid” (J Med Chem, 2007)
